From ChEMBL document CHEMBL1649486, “Comparative efficacies of telavancin and vancomycin in preventing device-associated colonization and infection by Staphylococcus aureus in rabbits” (2009)
Converted amounts (≈) assume the structure as drawn.

Key:
Type in all cases: functional
Staphylococcus aureus [1] = experiment: Antimicrobial activity against Staphylococcus aureus P1 infected in New Zealand rabbit assessed as decrease in catheter related infection rate at 30 mg/kg, iv (reference value: 100%); design: scale not given: the % may be the effect or the level left
In short: (§1)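 Female specific-pathogen-free New Zealand White rabbits, 4-7 months old, 3-4 kg, nine per group. Each got a single iv dose over ~2 min under anesthesia, with D5W as control. Six subcutaneous catheter segments per rabbit were surface-inoculated with 10^5 CFU MSSA P1. Infection = inoculated strain grown from both the device sonication culture and a swab of adjacent soft-tissue collection or wound discharge; rate = infected/total devices.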

Staphylococcus aureus [2] = experiment: Antimicrobial activity against Staphylococcus aureus P1 infected in New Zealand rabbit assessed as decrease in catheter related infection rate at 15 mg/kg, iv (reference value: 100%); design: scale not given: the % may be the effect or the level left; in short: as §1
Staphylococcus aureus [3] = experiment: Antimicrobial activity against Staphylococcus aureus P1 infected in New Zealand rabbit assessed as decrease in catheter bacterial colonization rate at 45 mg/kg, iv (reference value: 100%); design: scale not given: the % may be the effect or the level left
In short: (§2)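 Female specific-pathogen-free New Zealand White rabbits, 4-7 months old, 3-4 kg, nine per group. Each got a single iv dose over ~2 min under anesthesia, with D5W as control. Six 2-cm polyurethane catheter segments were implanted subcutaneously in the back, and each surface was inoculated with 10^5 CFU MSSA P1 in Trypticase soy broth. Explants were sonicated in 2 ml saline and the sonicate cultured (detection limit 10 CFU). Colonization = inoculated strain grown from sonicate; rate = colonized/total devices.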

Staphylococcus aureus [4] = experiment: Antimicrobial activity against Staphylococcus aureus P1 infected in New Zealand rabbit assessed as decrease in catheter bacterial colonization rate at 30 mg/kg, iv (reference value: 100%); design: scale not given: the % may be the effect or the level left; in short: as §2
Staphylococcus aureus [5] = experiment: Antimicrobial activity against Staphylococcus aureus P1 infected in New Zealand rabbit assessed as decrease in catheter bacterial colonization rate at 15 mg/kg, iv (reference value: 100%); design: scale not given: the % may be the effect or the level left; in short: as §2
Staphylococcus aureus [6] = experiment: Antimicrobial activity against Staphylococcus aureus P1 infected in New Zealand rabbit assessed as decrease in catheter related infection rate at 45 mg/kg, iv (reference value: 100%); design: scale not given: the % may be the effect or the level left; in short: as §1
Staphylococcus aureus [7] = experiment: Antimicrobial activity against Staphylococcus aureus P1 by macrodilution method
In short: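 MIC and minimal bactericidal concentration determined in triplicate by standard broth macrodilution against MSSA clinical isolate P1.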

SMILES | Activity (Staphylococcus aureus [1]) [%] | Activity (Staphylococcus aureus [2]) [%] | Activity (Staphylococcus aureus [3]) [%] | Activity (Staphylococcus aureus [4]) [%] | Activity (Staphylococcus aureus [5]) [%] | Activity (Staphylococcus aureus [6]) [%] | MBC (Staphylococcus aureus [7]) [mg/L] | MIC (Staphylococcus aureus [7]) [mg/L]
CCCCCCCCCCNCCN[C@@]1(C)C[C@H](O[C@H]2[C@H](Oc3c4cc5cc3Oc3ccc(cc3Cl)[C@@H](O)[C@@H](NC(=O)[C@@H](CC(C)C)NC)C(=O)N[C@@H](CC(N)=O)C(=O)N[C@H]5C(=O)N[C@H]3C(=O)N[C@H](C(=O)N[C@H](C(=O)O)c5cc(O)c(CNCP(=O)(O)O)c(O)c5-c5cc3ccc5O)[C@H](O)c3ccc(c(Cl)c3)O4)O[C@H](CO)[C@@H](O)[C@@H]2O)O[C@@H](C)[C@H]1O [TELAVANCIN] | 9 | 35 | 11 | 11 | 39 | 11 | 1 (≈ 0.57 µM) | 0.25 (≈ 0.142 µM)
CN[C@H](CC(C)C)C(=O)N[C@H]1C(=O)N[C@@H](CC(N)=O)C(=O)N[C@H]2C(=O)N[C@H]3C(=O)N[C@H](C(=O)N[C@H](C(=O)O)c4cc(O)cc(O)c4-c4cc3ccc4O)[C@H](O)c3ccc(c(Cl)c3)Oc3cc2cc(c3O[C@@H]2O[C@H](CO)[C@@H](O)[C@H](O)[C@H]2O[C@H]2C[C@](C)(N)[C@H](O)[C@H](C)O2)Oc2ccc(cc2Cl)[C@H]1O [VANCOMYCIN] |  |  |  |  |  |  | 8 (≈ 5.52 µM) | 
